Laboratory results published in ChEMBL document CHEMBL1142606, “Antibiotic bisanthraquinones produced by a streptomycete isolated from a cyanobacterium associated with Ecteinascidia turbinata” (J Nat Prod, 2006).

Experiments:
Staphylococcus aureus = test: Antibacterial activity against methicillin-resistant Staphylococcus aureus ATCC 43300 after 18 hrs by broth dilution assay; assay type: functional, organism-based; conditions: ATCC 43300, 18 h
Outline: (§1)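 Broth dilution; MRSA ATCC 43300 in trypticase soy medium, VRE ATCC 51299 in brain heart infusion medium. Cultures grown 14 h on rotary shaker at 38 °C, diluted to A600 0.04-0.06, then further 10-fold, dispensed to microtiter wells. Compounds tested in dilution series, ten replicates each; growth read as A600 after 18 h; IC50 reported.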

Enterococcus faecalis = test: Antibacterial activity against vancomycin-resistant Enterococcus faecalis ATCC 51299 after 18 hrs by broth dilution assay; assay type: functional, organism-based; conditions: ATCC 51299, 18 h; outline: as §1
[1] = Cytotoxicity against human HCT 116 cells; assay type: functional, cell-based

Compound `CC1=CC(O)=C2C(=O)c3c(O)cccc3[C@@]34Oc5c(ccc6c5C(=O)c5c(O)cc(C)cc5C6=O)C23[C@@H]1[C@H](C)O4` (stereo partly specified) has an IC50 (Staphylococcus aureus) of 31000 nM, an IC50 (Enterococcus faecalis) of 130 µM and an IC50 [1] of 6.6 µM.
In the case of `Cc1cc(O)c2c(c1)C(=O)c1ccc3c(c1C2=O)O[C@@]12O[C@@H](C)[C@H]4C31C(=C(O)C[C@@]4(C)O)C(=O)c1c(O)cccc12` (stereo partly specified), the IC50 (Staphylococcus aureus) is reported as 150 nM, the IC50 (Enterococcus faecalis) is reported as 2 µM and the IC50 [1] is reported as 3.3 µM.
For `Cc1cc(O)c2c(c1)C(=O)c1ccc3c(c1C2=O)O[C@@]12O[C@@H](C)[C@@]4(O)C31C(=C(O)C[C@@]4(C)O)C(=O)c1c(O)cccc12` (stereo partly specified), the IC50 (Staphylococcus aureus) was 360 nM, the IC50 (Enterococcus faecalis) was 12 µM and the IC50 [1] was 5.6 µM.
In the case of `CN(C)[C@@H]1C(O)=C(C(N)=O)C(=O)[C@@]2(O)C(O)=C3C(=O)c4c(O)cccc4[C@@](C)(O)[C@H]3C[C@@H]12` [TETRACYCLINE], the IC50 (Staphylococcus aureus) is reported as 0.2 µg/mL and the IC50 (Enterococcus faecalis) is reported as 0.7 µg/mL.
